Screening results (PubChem BioAssay)
In the library only some 1.5% were active in any assay of this set; here they are far more common.
Casp6 inh: human caspase-6 inhibitors, primary screen, biochemical, VEID-R110 fluorescence, single point, set 2; purified caspase-6, Z-VEID-R110 cleavage fluorescence; 350,000 tested, 0.53% active; inhibition, % at 12.5 µM; AID 686996, 2013; P55212;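 active = mean inhibition across replicates at least about 35%, with every replicate also reaching that limit, limit read from the data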;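 note: 0% = median of neutral control wells and 100% = no fluorescence left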
Target sequence (P55212 24-179 limits assumed): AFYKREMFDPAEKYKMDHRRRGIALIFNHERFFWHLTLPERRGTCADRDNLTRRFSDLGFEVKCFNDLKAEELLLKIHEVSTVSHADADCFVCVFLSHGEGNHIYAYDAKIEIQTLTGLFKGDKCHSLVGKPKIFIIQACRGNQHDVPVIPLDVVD
Target sequence (P55212 194-293 limits assumed): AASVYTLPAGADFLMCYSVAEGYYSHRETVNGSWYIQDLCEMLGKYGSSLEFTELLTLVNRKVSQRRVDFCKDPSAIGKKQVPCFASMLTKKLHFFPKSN
DNMT1 inh: human DNMT1 methyltransferase inhibitors, primary screen, biochemical, molecular beacon, fluorescence, HinP1I cleavage, uHTS; inhibition (reported as % activation of signal), % at 10 µM; AID 588458, 2011; 360,000 tested, 0.83% active; DNA (cytosine-5)-methyltransferase 1 (Homo sapiens), P26358
NSD2 inh: NSD2 histone methyltransferase inhibitors, primary screen, biochemical, AlphaScreen, single concentration, set 2; AID 743445, 2014; 310,000 tested, 0.54% active; Histone-lysine N-methyltransferase NSD2 (Homo sapiens), O96028; inhibition, % at 12.5 µM; NSD2 peptide methylation, 120 min
HCV NS3 hel inh: inhibitors of HCV NS3 helicase, primary screen, biochemical, Cy5 molecular beacon fluorescence | Hepatitis C virus NS3 helicase | NS3 helicase DNA unwinding | inhibition, % at 10.9 µM | 290,000 tested, 0.56% active;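 active = inhibition above the mean of all tested compounds plus 3 SD, set per campaign, cut at about 35% in these data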;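 note: 0% = DMSO wells and 100% = thioflavine S control wells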
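Measured by: Cy5 fluorescence, 0 and 60 min reads / Assay system: NS3 helicase fragment of HCV / Control set: low DMSO, high thioflavine S at 110 µM / Times: 1 h reaction at 25 °C, ATP-initiated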
DNMT1 interf DR: spectral interference with molecular beacon fluorescence, dose response, artefact control for DNMT1 inhibitor project, biochemical, fluorescent molecular beacon; shares compounds with DNMT1 inh; spectral interference counter-screen; IC50, µM; 200 tested, under 10 active; AID 602382, 2012; call rule not given here
DNMT1 inh conf: DNMT1 methyltransferase inhibitor retest, confirmation, biochemical, molecular beacon, fluorescence, single concentration. DNMT1 molecular beacon HinP1I cleavage. shares compounds with DNMT1 inh. 2,300 tested, 8% active. inhibition, % at 10 µM. AID 602385, 2012;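 active = average inhibition of at least 30% in the single-concentration confirmation test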
DNMT1 interf: counter-screen for DNMT1 inhibitors: spectral interference; 2,300 tested, 1% active; shares compounds with DNMT1 inh; AID 602387; DNMT1 molecular beacon spectral interference counterscreen, fluorescence 485/520; activation (fluorescence interference), % at 10 µM;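 active = activation of at least 30% at 10 µM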;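 note: DNMT1 catalytic domain with a HinP1I cleavage step and a FAM/dabcyl DNA beacon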
An asterisk follows results filed as active; nt = no result shown. Cut-off read from the data, not from the text of the source, unless noted: active = inhibition above about 50%; inactive = the rest.

SMILES	Casp6 inh	DNMT1 inh	NSD2 inh	HCV NS3 hel inh	DNMT1 inh conf	DNMT1 interf	others
Cc1nn(CC(=O)Nc2nnc(CC(=O)N3CCCC3)s2)c(=O)c2ccccc12	nt	-1	4	-1	nt	nt
O=C(c1ccccc1)C1OC1C(=O)c1ccccc1 (stereo not drawn)	8	50*	7	nt	9	10
Nc1nc(SCc2ccc(Cl)cc2Cl)nc2nc3c(cc12)CCCC3	-3	90*	0	-5	0	-1
COc1ccccc1C1C2=C(CC(C)(C)CC2=O)N(CC(=O)O)C2=C1C(=O)CC(C)(C)C2	0	52*	-1	5	7	9
Cc1ccc(C(=O)NCc2occc2C(=O)O)o1	nt	53*	13	8	3	1
CC(=O)CSc1nsc(SCC(C)=O)c1C#N	nt	-10	3	-2	nt	nt
CO[C@H]1CN(C)C(=O)c2ccc(NC(=O)c3ccccc3)cc2OC[C@H](C)N(CC2CC2)C[C@H]1C	-2	nt	nt	nt	nt	nt
N=c1c(S(=O)(=O)c2ccc(Br)cc2)cc2c(=O)n3ccccc3nc2n1Cc1ccco1	0	86*	1	15	5	0
NC(=O)CC(NC(=O)Cc1cccc2ccccc12)c1ccc(NC2CCCCC2)c([N+](=O)[O-])c1 (stereo not drawn)	-4	64*	nt	nt	2	4
COc1ccccc1Cc1c(-c2ccco2)nc2ccc(Br)cn12	4	71*	nt	nt	3	4
CC(=O)Nc1ccc(N2C(=O)c3cccc4c(O)ccc(c34)C2=O)cc1	-15	51*	0	8	106*	99*
CCOC(=O)c1c(NC(=O)C2CCCO2)sc(C(=O)OC(C)(C)C)c1C (stereo not drawn)	nt	51*	8	5	2	5
Cc1ccccc1C(=O)Nc1ccc2c(C#N)c3nc4ccccc4nc3n2c1	nt	66*	nt	25	4	-3
NC(=S)Nc1cccc2cnccc12	nt	-2	-1	-6	nt	nt
CCOc1cc(C(c2c(C)[nH][nH]c2=O)c2c(C)[nH][nH]c2=O)ccc1OCc1ccc([N+](=O)[O-])cc1	nt	-26	8	-7	nt	nt
O=C(OC[C@@H]1[C@H]2c3ccccc3OC1(CO)N=C1SCCCN12)c1ccccc1	-3	nt	nt	nt	nt	nt
Cc1ccc(O)c(N=Cc2cc(Cc3ccccc3)cc([N+](=O)[O-])c2O)c1	nt	-5	0	5	nt	nt
Cc1nn(Cc2c(Cl)cccc2Cl)c(C)c1NC(=O)c1cn(-c2ccccc2)nc1-c1ccccc1	nt	68*	nt	4	-2	-6
O=C(C[C@@H]1CC[C@@H](NC(=O)C2CCOCC2)[C@@H](CO)O1)Nc1ccc(-c2ccccc2)cc1	0	nt	nt	nt	nt	nt
CCOc1ccc2nc(N3C(=O)/C(=C/c4ccc(Cl)cc4)NC3=S)sc2c1	nt	94*	1	0	16	-2
Cc1ccc(C(O)Cn2cc([N+](=O)[O-])nc2C)cc1 (stereo not drawn)	1	-2	-5	4	nt	nt
COc1cccc(N2[C@@H](CC(=O)O)c3ccc(/C=C/C(=O)O)cc3S2(=O)=O)c1	62*	102*	nt	nt	1	1
CC(C)NC(=O)N(C)C[C@H]1Oc2cc(-c3ccncc3)ccc2S(=O)(=O)N([C@@H](C)CO)C[C@H]1C	-1	nt	nt	nt	nt	nt
COc1ccc(NC(=O)Nc2ccc3c(c2)C(=O)N([C@H](C)CO)C[C@@H](C)[C@H](CN(C)C(=O)C2CCCCC2)OCCCC[C@H](C)O3)cc1	-2	nt	nt	nt	nt	nt
Clc1ccc(-c2cc3nc(NCc4cccc(Cl)c4)ccn3n2)cc1	-3	79*	-1	nt	6	9
CCN(CC)CCOc1ccc2c(c1)C(=NO)c1cc(OCCN(CC)CC)ccc1-2	nt	61*	-2	28	34*	-3	DNMT1 interf DR=>99
